Results as given in ChEMBL document CHEMBL1132280, “Discovery of potent and selective SH2 inhibitors of the tyrosine kinase ZAP-70” (J Med Chem, 1999).
Square brackets hold non-standard residues; d marks the D form. Peptide text beside a SMILES is read from it. pY = N[C@@H](Cc1ccc(OP(=O)(O)O)cc1)C(=O)O

Assays:
Design in all cases: species or system Escherichia coli
[1] = target: Tyrosine-protein kinase SYK (Homo sapiens, UniProt P43405); assay: Binding affinity against Syk protein tyrosine kinase SH2 domain
[2] = target: Proto-oncogene tyrosine-protein kinase Src (Homo sapiens, UniProt P12931); assay: Binding affinity against Src SH2 domain
[3] = target: T1, Tyrosine-protein kinase ZAP-70 (Homo sapiens, UniProt P43403); assay: Binding affinity against SH2 domain of Zeta-chain (TCR) associated protein kinase 70 kDa
T1 sequence (P43403 whole entry): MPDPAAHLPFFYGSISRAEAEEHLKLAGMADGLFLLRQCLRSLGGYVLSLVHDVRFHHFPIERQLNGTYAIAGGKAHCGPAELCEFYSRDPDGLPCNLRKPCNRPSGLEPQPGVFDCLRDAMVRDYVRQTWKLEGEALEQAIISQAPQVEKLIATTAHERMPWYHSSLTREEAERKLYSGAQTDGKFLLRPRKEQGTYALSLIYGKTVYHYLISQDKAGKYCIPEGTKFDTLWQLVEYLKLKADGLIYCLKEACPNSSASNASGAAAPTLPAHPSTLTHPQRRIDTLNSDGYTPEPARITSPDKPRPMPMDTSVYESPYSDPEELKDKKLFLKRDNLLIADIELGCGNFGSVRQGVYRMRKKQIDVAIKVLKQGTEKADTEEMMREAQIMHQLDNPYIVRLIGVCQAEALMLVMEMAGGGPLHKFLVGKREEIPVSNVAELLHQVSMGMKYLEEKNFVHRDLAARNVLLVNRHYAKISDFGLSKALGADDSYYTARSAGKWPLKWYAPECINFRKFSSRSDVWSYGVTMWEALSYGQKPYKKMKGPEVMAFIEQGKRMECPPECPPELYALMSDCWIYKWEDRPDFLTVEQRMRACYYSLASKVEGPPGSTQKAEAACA

[4] = target: Growth factor receptor-bound protein 2 (Homo sapiens, UniProt P62993); assay: Binding affinity against Growth factor receptor bound protein 2
In short: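 Fluorescence polarization competition assay using human Grb2 SH2 (residues 55–152), expressed in E. coli BL21(DE3) and purified on phosphotyrosine-agarose. Compounds were serially diluted 1:2 across 1000–0.04 μM in 20 mM phosphate pH 7.4 with 100 mM NaCl, 10 mM DTT, 4% DMSO, 1 mM EDTA and 0.1% bovine γ-globulin. They were added to 1.25 µM protein premixed with 20 nM fluorescein-labelled peptide (ex 485/em 530 nm). IC50 was taken from percent tracer bound relative to vehicle, as the mean of ≥3 experiments.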

Proto-oncogene tyrosine-protein kinase Src, sequence (P12931 2-536 limits assumed): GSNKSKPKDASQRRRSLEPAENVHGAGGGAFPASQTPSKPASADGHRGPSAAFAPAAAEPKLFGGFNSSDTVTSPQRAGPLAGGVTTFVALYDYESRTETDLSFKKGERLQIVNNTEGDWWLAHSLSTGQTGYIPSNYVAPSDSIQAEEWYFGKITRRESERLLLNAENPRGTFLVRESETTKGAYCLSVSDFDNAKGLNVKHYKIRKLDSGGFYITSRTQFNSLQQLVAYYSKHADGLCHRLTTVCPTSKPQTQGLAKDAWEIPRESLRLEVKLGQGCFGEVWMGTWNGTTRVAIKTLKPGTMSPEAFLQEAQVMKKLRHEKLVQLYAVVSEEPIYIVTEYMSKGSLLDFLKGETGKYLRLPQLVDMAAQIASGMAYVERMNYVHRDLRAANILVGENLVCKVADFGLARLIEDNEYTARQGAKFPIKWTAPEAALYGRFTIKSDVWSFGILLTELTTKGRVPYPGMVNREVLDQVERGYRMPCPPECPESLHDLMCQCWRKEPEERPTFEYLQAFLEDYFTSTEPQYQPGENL

IC50 [1]	IC50 [2]	IC50 [3]	IC50 [4]	Compound
> 500 µM	156 µM	> 500 µM	–	CC(=O)N[C@@H](Cc1ccc(OP(=O)(O)O)cc1)C(=O)N[C@@H](CCC(N)=O)c1nc(CCc2ccccc2)no1
389 µM	261 µM	328 µM	–	CC(=O)N[C@@H](Cc1ccc(OP(=O)(O)O)cc1)C(=O)N[C@@H](CC(=O)O)C(=O)N[C@H](C(=O)N[C@@H](CC(C)C)C(N)=O)C(C)C (Ac-[pY]DVL-NH2)
420 µM	237 µM	422 µM	–	CC(=O)N[C@@H](Cc1ccc(OP(=O)(O)O)cc1)C(=O)N[C@@H](CC(N)=O)C(=O)N[C@@H](CCC(=O)O)C(=O)N[C@@H](CC(C)C)C(N)=O (Ac-[pY]NEL-NH2)
> 500 µM	> 500 µM	128 µM	–	CC(=O)N[C@@H](Cc1ccc(OP(=O)(O)O)cc1)C(=O)NCc1nc(Cc2ccc(C(F)(F)F)cc2)no1
> 500 µM	72 µM	> 500 µM	456 µM	CC(=O)N[C@@H](Cc1ccc(OP(=O)(O)O)cc1)C(=O)N[C@@H](CCC(N)=O)c1nc(Cc2ccccc2)no1
> 500 µM	> 500 µM	184 µM	–	CC(=O)N[C@@H](Cc1ccc(OP(=O)(O)O)cc1)C(=O)N[C@@H](CCC(N)=O)c1nc(Cc2ccc(Cl)cc2Cl)no1

Compound	IC50 [1]	IC50 [2]	IC50 [3]	IC50 [4]
CC[C@H](C)[C@H](NC(=O)[C@H](CCC(=O)O)NC(=O)[C@H](CCC(=O)O)NC(=O)[C@H](Cc1ccc(OP(=O)(O)O)cc1)NC(C)=O)C(N)=O	171 µM	6 µM	530 µM	–
